Legend:
hERG (KCNH2) = hERG (KCNH2) (Homo sapiens, UniProt Q12809); test: (§1) Inhibition of human ERG in L929 cells at 10 uM by whole cell patch-clamp assay; conditions: human
Histamine H1 receptor = Histamine H1 receptor (Homo sapiens, UniProt P35367); test: Displacement of [3H]pyrilamine from human recombinant histamine H1 receptor expressed in CHO cell by Betaplate scintillation counting; type: cell-based
Cavia porcellus [1] = test: Antihistamine activity in iv dosed Hartley guinea pig assessed as inhibition of histamine-induced bronchoconstriction pretreated before histamine challenge; type: functional
Summary of the method: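 Guinea pig in vivo antihistamine test; potency is reported as an ED50 in mg/kg.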

Cavia porcellus [2] = test: Cardiovascular toxicity in iv dosed Hartley guinea pig QTc prolongation after 30 mins by ECG; type: organism-based; conditions: in vivo, 0.5 h
Summary of the method: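 Guinea pig in vivo QTc test; potency is reported as the minimum effective dose (MED) in mg/kg.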

Cavia porcellus [3] = test: Cardiovascular toxicity in Hartley guinea pig assessed as QTc prolongation at 100 mg/kg, iv after 30 mins by ECG; type: organism-based; design: dose 100 mg/kg, route intravenous; conditions: in vivo, 0.5 h
[4] = target: T1, Voltage-gated inwardly rectifying potassium channel KCNH2 (Homo sapiens, UniProt Q12809); test: as §1
Cavia porcellus [5] = test: Cardiovascular toxicity in Hartley guinea pig assessed as QTc prolongation at 50 mg/kg, iv after 30 mins by ECG; type: organism-based; design: dose 50 mg/kg, route intravenous; conditions: in vivo, 0.5 h
[6] = target: T1, Voltage-gated inwardly rectifying potassium channel KCNH2; test: Inhibition of human ERG in L929 cells by whole cell patch-clamp assay
[7] = L929 cells expressing human ERG

Histamine H1 receptor, sequence (P35367 whole entry): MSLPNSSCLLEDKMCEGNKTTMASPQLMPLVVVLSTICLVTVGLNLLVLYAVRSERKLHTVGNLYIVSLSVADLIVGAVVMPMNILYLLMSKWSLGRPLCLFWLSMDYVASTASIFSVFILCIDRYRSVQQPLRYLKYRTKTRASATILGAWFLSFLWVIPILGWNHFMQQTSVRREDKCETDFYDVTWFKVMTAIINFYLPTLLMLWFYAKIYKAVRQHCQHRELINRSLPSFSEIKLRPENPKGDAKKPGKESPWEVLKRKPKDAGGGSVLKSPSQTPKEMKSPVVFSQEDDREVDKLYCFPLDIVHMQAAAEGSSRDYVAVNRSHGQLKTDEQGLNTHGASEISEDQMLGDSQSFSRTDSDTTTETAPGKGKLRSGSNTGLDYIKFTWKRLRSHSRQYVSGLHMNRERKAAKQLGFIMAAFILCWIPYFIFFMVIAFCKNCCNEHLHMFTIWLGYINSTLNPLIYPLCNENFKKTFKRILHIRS
hERG (KCNH2), sequence (Q12809 whole entry): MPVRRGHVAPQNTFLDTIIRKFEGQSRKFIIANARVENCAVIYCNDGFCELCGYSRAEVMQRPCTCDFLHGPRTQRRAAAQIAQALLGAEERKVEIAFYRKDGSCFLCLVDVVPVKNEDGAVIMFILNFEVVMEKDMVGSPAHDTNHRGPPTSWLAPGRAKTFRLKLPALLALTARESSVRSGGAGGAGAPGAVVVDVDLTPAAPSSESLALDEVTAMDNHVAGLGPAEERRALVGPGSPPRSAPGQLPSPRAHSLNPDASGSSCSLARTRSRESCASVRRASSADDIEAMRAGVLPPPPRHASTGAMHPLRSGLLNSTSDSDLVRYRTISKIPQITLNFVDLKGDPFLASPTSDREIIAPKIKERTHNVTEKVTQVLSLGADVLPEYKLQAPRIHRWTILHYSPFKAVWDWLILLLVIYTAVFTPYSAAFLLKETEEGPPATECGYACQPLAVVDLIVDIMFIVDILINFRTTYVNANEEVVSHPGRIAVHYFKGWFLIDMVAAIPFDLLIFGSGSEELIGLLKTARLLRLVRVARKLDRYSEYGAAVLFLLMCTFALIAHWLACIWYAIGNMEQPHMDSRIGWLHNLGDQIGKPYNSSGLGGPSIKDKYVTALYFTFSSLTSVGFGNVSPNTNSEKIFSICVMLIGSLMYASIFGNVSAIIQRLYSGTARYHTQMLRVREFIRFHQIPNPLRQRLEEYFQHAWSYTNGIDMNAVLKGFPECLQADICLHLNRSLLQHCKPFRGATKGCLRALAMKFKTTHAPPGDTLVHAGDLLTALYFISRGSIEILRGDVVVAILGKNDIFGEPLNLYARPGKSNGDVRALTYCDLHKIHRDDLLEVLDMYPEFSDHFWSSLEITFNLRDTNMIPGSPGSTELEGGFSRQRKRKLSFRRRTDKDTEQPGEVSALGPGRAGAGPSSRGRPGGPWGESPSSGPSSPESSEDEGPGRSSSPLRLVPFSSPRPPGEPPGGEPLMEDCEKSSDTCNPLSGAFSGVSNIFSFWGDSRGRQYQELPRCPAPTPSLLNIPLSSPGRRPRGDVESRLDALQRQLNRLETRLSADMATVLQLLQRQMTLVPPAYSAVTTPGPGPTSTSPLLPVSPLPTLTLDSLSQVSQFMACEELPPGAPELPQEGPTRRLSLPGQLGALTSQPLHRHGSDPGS
T1 sequence (Q12809 whole entry): as above

Row | Structure (SMILES) | inhibition at 10 µM (hERG (KCNH2); [7]) | Ki (Histamine H1 receptor; read-out: Ki) | other results
1 | Cc1ccc(CCN2CCC(C(O)(c3ccccc3)c3ccccc3)CC2)cc1 | 100% | 64 nM | 
2 | Cc1ccc(CCCCC2CCC(C(O)(c3ccccc3)c3ccccc3)CC2)cc1 (stereo not given) | 35% |  | Ki (Histamine H1 receptor; cho): Not Active
3 | OC(c1ccccc1)(c1ccccc1)C1CCNCC1 [AZACYCLONOL] |  | 659 nM | 
4 | CC1CCC(CCCCN2CCC(C(O)(c3ccccc3)c3ccccc3)CC2)CC1 (stereo not given) | 85% | 61 nM | 
5 | Cc1ccc(CCCCN2CCC(CO)CC2)cc1 | 54% |  | Ki (Histamine H1 receptor; cho): Not Active
6 | CC(C)(C(=O)O)c1ccc(C(O)CCCN2CCC(C(O)(c3ccccc3)c3ccccc3)CC2)cc1 (racemic) [FEXOFENADINE] |  |  | ED50 (Cavia porcellus [1]): 0.08 mg/kg; MED (Cavia porcellus [2]): Not Active; MED (Cavia porcellus [3]): > 100 mg/kg
7 | Cc1ccc(CCCCN2CCC(C(O)(c3ccccc3)c3ccccc3)CC2)cc1 |  | 39 nM | ED50 (Cavia porcellus [1]): 0.9 mg/kg; MED (Cavia porcellus [2]): 0.1 mg/kg
8 | Cc1ccc(CN2CCC(C(O)(c3ccccc3)c3ccccc3)CC2)cc1 | 100% | 16 nM | 
9 | O=C(O)c1ccc(CCCCN2CCC(C(O)(c3ccccc3)c3ccccc3)CC2)cc1 |  | 203 nM | inhibition at 10 µM (hERG (KCNH2); l929): 56%; IC50 [4]: 11000 nM; ED50 (Cavia porcellus [1]): 0.1 mg/kg; MED (Cavia porcellus [5]): > 50 mg/kg; MED (Cavia porcellus [2]): Not Active; IC50 [6]: 11000 nM
10 | COC(=O)c1ccc(CCCCN2CCC(C(O)(c3ccccc3)c3ccccc3)CC2)cc1 | 100% | 20 nM | 
11 | Cc1ccc(CCCN2CCC(C(O)(c3ccccc3)c3ccccc3)CC2)cc1 |  | 155 nM | 
12 | Cc1ccc(CCCC(=O)N2CCC(C(O)(c3ccccc3)c3ccccc3)CC2)cc1 | 11% |  | Ki (Histamine H1 receptor; cho): Not Active
13 | Cc1ccc(CCCCN2CCCCC2)cc1 | 71% | 3200 nM | 
14 | Cc1ccc(CCCCN2CCC(C(O)c3ccccc3)CC2)cc1 (stereo not given) | 97% | 121 nM | 
15 | CC(C)(C)c1ccc(C(O)CCCN2CCC(C(O)(c3ccccc3)c3ccccc3)CC2)cc1 (racemic) [TERFENADINE] |  |  | ED50 (Cavia porcellus [1]): 0.8 mg/kg; MED (Cavia porcellus [2]): 0.03 mg/kg

Reference: ChEMBL document CHEMBL1155359 (Bioorg Med Chem Lett, 2009)
